Reference: ChEMBL document CHEMBL1154352, “Toll-like receptor 7 selective synthetic oligoribonucleotide agonists: synthesis and structure-activity relationship studies” (J Med Chem, 2009)
The source made the active and inactive calls. The rule behind the calls is not given here.

How the values were obtained:
[1] = molecular target: T1, Toll-like receptor 7 (Homo sapiens) (UniProt Q9NYK1); test: Activation of human TLR7 expressed in HEK293XL assessed as fold induction of NF-kappaB activity at 50 ug/ml after 18 hrs by reporter gene assay relative to control
T1 sequence (whole entry): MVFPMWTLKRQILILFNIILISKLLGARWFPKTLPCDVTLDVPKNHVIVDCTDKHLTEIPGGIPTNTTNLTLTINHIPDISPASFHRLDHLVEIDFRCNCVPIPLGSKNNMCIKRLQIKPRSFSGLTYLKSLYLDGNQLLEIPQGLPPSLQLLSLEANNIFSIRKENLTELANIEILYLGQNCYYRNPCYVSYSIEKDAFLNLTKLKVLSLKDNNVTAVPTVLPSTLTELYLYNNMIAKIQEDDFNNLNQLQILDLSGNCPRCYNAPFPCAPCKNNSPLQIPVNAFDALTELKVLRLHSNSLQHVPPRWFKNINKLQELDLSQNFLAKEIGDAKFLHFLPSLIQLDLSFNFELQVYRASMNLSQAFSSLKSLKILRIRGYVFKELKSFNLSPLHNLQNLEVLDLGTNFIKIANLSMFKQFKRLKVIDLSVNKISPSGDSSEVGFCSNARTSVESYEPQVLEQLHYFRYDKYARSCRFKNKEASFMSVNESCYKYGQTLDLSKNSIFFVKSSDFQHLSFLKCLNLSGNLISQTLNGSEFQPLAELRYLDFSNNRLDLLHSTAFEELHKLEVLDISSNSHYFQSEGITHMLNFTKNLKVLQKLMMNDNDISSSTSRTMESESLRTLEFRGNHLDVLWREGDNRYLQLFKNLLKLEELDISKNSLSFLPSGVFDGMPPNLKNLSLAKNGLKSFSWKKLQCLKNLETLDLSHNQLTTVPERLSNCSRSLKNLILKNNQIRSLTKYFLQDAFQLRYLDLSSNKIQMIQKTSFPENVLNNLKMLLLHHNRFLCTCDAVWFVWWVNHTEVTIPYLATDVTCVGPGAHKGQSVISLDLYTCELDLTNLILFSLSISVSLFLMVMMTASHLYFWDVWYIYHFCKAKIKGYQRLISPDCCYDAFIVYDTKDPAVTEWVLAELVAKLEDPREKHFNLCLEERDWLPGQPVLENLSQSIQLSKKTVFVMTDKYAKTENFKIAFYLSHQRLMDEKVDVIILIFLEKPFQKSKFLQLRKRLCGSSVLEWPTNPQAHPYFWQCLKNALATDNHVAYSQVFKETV
Summary of the method: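 HEK293 cells stably expressing human TLR7 or TLR8, transiently transfected with SEAP reporter plasmid; medium replaced, SIMRA compounds added, 18 h incubation. Supernatant SEAP measured by QuantiBlue; expressed as fold increase in NF-κB activity over PBS control. Tabulated data at 50 μg/mL, representative of three independent experiments.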

Homo sapiens = organism: Homo sapiens; test: Ratio of human TLR7 activity to human TLR8 activity
Summary of the method: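 TLR7/TLR8 ratio computed from fold NF-κB (SEAP reporter) activation in HEK293 cells stably expressing human TLR7 versus TLR8, compounds at 50 μg/mL, 18 h exposure; representative of three independent experiments.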

[2] = molecular target: T2, Toll-like receptor 9 (Mus musculus) (UniProt Q9EQU3); test: Activation of mouse TLR9 expressed in HEK293 assessed as induction of NF-kappaB activity reporter gene assay; type: cell-based
T2 sequence (whole entry): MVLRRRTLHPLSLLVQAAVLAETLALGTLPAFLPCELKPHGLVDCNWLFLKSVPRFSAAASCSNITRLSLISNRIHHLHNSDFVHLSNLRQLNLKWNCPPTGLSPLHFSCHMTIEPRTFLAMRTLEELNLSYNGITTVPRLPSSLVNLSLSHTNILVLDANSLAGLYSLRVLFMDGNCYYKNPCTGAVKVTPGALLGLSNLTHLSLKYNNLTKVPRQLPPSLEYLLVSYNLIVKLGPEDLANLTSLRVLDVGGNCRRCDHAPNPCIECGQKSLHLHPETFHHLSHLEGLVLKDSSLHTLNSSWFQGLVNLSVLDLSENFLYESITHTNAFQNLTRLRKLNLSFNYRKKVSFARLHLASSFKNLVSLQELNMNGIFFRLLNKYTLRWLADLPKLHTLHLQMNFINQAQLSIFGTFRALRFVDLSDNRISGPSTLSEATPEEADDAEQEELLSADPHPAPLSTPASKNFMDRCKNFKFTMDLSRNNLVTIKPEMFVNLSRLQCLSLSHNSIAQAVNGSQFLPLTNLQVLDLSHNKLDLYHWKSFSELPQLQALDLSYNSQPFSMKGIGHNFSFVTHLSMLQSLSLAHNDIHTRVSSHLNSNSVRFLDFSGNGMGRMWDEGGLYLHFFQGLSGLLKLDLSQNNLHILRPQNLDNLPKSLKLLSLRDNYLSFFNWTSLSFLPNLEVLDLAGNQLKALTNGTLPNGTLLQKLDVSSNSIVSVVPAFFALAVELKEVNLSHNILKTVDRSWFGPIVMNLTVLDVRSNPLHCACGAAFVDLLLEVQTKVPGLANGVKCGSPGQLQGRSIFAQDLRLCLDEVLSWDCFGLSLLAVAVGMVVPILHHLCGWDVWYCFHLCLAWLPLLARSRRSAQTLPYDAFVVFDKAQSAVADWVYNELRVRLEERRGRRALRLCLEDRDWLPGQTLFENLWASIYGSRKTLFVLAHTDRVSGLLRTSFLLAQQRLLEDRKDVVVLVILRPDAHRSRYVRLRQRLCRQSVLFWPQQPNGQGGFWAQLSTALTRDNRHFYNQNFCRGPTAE

Splenocyte [3] = test: Immunomodulatory activity in C57BL/6 mouse splenocytes bearing TLR7 receptor assessed as IL6 release at 100 ug/ml after 24 hrs by ELISA; type: functional, cell-based
Summary of the method: (§1)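 C57BL/6 splenocytes in RPMI 1640 with 10% FBS, penicillin/streptomycin, 2 mM L-glutamine, plated at 5 × 10^6 cells/mL; compounds in PBS added, 37 °C for 24 h. Supernatant IL-12 and IL-6 by ELISA; representative of three independent experiments.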

Splenocyte [4] = test: Immunomodulatory activity in C57BL/6 mouse splenocytes bearing TLR7 receptor assessed as IL12 release at 100 ug/ml after 24 hrs by ELISA; type: functional, cell-based; summary of the method: as §1
PBMC [5] = test: Immunomodulatory activity in human PBMC assessed as induction of IL12 at 100 ug/ml after 24 hrs; type: functional, cell-based
Summary of the method: (§2)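 Human PBMCs plated at 5 × 10^6 cells/mL; compounds dissolved in PBS added at various concentrations, 37 °C for 24 h. Supernatant cytokines/chemokines quantified with human Luminex multiplex kit.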

PBMC [6] = test: Immunomodulatory activity in human PBMC assessed as induction of TNFalpha at 100 ug/ml after 24 hrs; type: functional, cell-based; summary of the method: as §2
PBMC [7] = test: Immunomodulatory activity in human PBMC assessed as induction of IFN-alpha at 100 ug/ml after 24 hrs

Nc1ccn([C@@H]2O[C@H](COP(=O)(S)O[C@H]3[C@@H](O)[C@H](n4cnc5c(N)ncnc54)O[C@@H]3COP(=O)(S)O[C@H]3[C@@H](O)[C@H](n4cnc5c(N)ncnc54)O[C@@H]3CO)[C@@H](OP(=O)(S)OC[C@H]3O[C@@H](n4ccc(=O)[nH]c4=O)[C@H](O)[C@@H]3OP(=O)(S)OC[C@H]3O[C@@H](n4ccc5c(=O)[nH]c(N)nc54)[C@H](O)[C@@H]3OP(=O)(S)OC[C@H]3O[C@@H](n4cnc5c(N)ncnc54)[C@H](O)[C@@H]3OP(=O)(S)OC[C@H]3O[C@@H](n4ccc(N)nc4=O)[C@H](O)[C@@H]3OP(=O)(S)OC[C@H]3O[C@@H](n4ccc5c(=O)[nH]c(N)nc54)[C@H](O)[C@@H]3OP(=O)(S)OC[C@H]3O[C@@H](n4ccc(N)nc4=O)[C@H](O)[C@@H]3OP(=O)(S)OC[C@H]3O[C@@H](n4ccc(=O)[nH]c4=O)[C@H](O)[C@@H]3OP(=O)(S)OC[C@H]3O[C@@H](n4ccc(=O)[nH]c4=O)[C@H](O)[C@@H]3OP(=O)(S)OCC(O)COP(=O)(S)O[C@H]3[C@@H](O)[C@H](n4ccc(=O)[nH]c4=O)O[C@@H]3COP(=O)(S)O[C@H]3[C@@H](O)[C@H](n4ccc(=O)[nH]c4=O)O[C@@H]3COP(=O)(S)O[C@H]3[C@@H](O)[C@H](n4ccc(N)nc4=O)O[C@@H]3COP(=O)(S)O[C@H]3[C@@H](O)[C@H](n4ccc5c(=O)[nH]c(N)nc54)O[C@@H]3COP(=O)(S)O[C@H]3[C@@H](O)[C@H](n4ccc(N)nc4=O)O[C@@H]3COP(=O)(S)O[C@H]3[C@@H](O)[C@H](n4cnc5c(N)ncnc54)O[C@@H]3COP(=O)(S)O[C@H]3[C@@H](O)[C@H](n4ccc5c(=O)[nH]c(N)nc54)O[C@@H]3COP(=O)(S)O[C@H]3[C@@H](O)[C@H](n4ccc(=O)[nH]c4=O)O[C@@H]3COP(=O)(S)O[C@H]3[C@@H](O)[C@H](n4ccc(N)nc4=O)O[C@@H]3COP(=O)(S)O[C@H]3[C@@H](O)[C@H](n4cnc5c(N)ncnc54)O[C@@H]3COP(=O)(S)O[C@H]3[C@@H](O)[C@H](n4cnc5c(N)ncnc54)O[C@@H]3CO)[C@H]2O)c(=O)n1 (stereo partly specified)
fold change (FC) [1]: 21.5
Ratio (Homo sapiens): 53.8
Activity [2]: inactive
Activity (Splenocyte [3]): Active
Activity (Splenocyte [4]): Active
Activity (PBMC [5]): 250 pg/mL
Activity (PBMC [6]): 20.3 pg/mL
IFN-alpha (PBMC [7]): 292 pg/mL

Nc1ccn([C@@H]2O[C@H](CO)[C@@H](OP(=O)(S)OC[C@H]3O[C@@H](n4ccc(=O)[nH]c4=O)[C@H](O)[C@@H]3OP(=O)(S)OC[C@H]3O[C@@H](n4ccc(=O)[nH]c4=O)[C@H](O)[C@@H]3OP(=O)(S)OC[C@H]3O[C@@H](n4ccc5c(=O)[nH]c(N)nc54)[C@H](O)[C@@H]3OP(=O)(S)OC[C@H]3O[C@@H](n4ccc(=O)[nH]c4=O)[C@H](O)[C@@H]3OP(=O)(S)OC[C@H]3O[C@@H](n4ccc5c(=O)[nH]c(N)nc54)[C@H](O)[C@@H]3OP(=O)(S)OC[C@H]3O[C@@H](n4cnc5c(N)ncnc54)[C@H](O)[C@@H]3OP(=O)(S)OC[C@H]3O[C@@H](n4ccc5c(=O)[nH]c(N)nc54)[C@H](O)[C@@H]3OP(=O)(S)OC[C@H]3O[C@@H](n4ccc(N)nc4=O)[C@H](O)[C@@H]3OP(=O)(S)OC[C@H]3O[C@@H](n4ccc(=O)[nH]c4=O)[C@H](O)[C@@H]3OP(=O)(S)OC[C@H]3O[C@@H](n4ccc(=O)[nH]c4=O)[C@H](O)[C@@H]3OP(=O)(S)OCC(O)COP(=O)(S)O[C@H]3[C@@H](O)[C@H](n4ccc(=O)[nH]c4=O)O[C@@H]3COP(=O)(S)O[C@H]3[C@@H](O)[C@H](n4ccc(=O)[nH]c4=O)O[C@@H]3COP(=O)(S)O[C@H]3[C@@H](O)[C@H](n4ccc(N)nc4=O)O[C@@H]3COP(=O)(S)O[C@H]3[C@@H](O)[C@H](n4ccc5c(=O)[nH]c(N)nc54)O[C@@H]3COP(=O)(S)O[C@H]3[C@@H](O)[C@H](n4cnc5c(N)ncnc54)O[C@@H]3COP(=O)(S)O[C@H]3[C@@H](O)[C@H](n4ccc5c(=O)[nH]c(N)nc54)O[C@@H]3COP(=O)(S)O[C@H]3[C@@H](O)[C@H](n4ccc(=O)[nH]c4=O)O[C@@H]3COP(=O)(S)O[C@H]3[C@@H](O)[C@H](n4ccc5c(=O)[nH]c(N)nc54)O[C@@H]3COP(=O)(S)O[C@H]3[C@@H](O)[C@H](n4ccc(=O)[nH]c4=O)O[C@@H]3COP(=O)(S)O[C@H]3[C@@H](O)[C@H](n4ccc(=O)[nH]c4=O)O[C@@H]3COP(=O)(S)O[C@H]3[C@@H](O)[C@H](n4ccc(N)nc4=O)O[C@@H]3CO)[C@H]2O)c(=O)n1 (stereo partly specified)
fold change (FC) [1]: 28.9
Ratio (Homo sapiens): 19.3
Activity [2]: inactive
Activity (Splenocyte [3]): Active
Activity (Splenocyte [4]): Active
Activity (PBMC [5]): 1020 pg/mL
Activity (PBMC [6]): 403 pg/mL
IFN-alpha (PBMC [7]): 138 pg/mL
